# Screening data deposited in PubChem by Sanford-Burnham Center for Chemical Genomics.
# A selection: hits, their analogues and other compounds. The true share with any hit is near 2.3%.
# MT1-MMP act inh: MT1-MMP (human) activation inhibition | P50281 | HT1080 RFP-PRO-GFP cells, GFP/RFP ratio fluorescence, overnight; percent of plate control window, DMSO zero | GFP/RFP ratio change, % at 20 µM | 360,000 tested, 0.061% active | AID 651647;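 active means GFP/RFP ratio change of at least 30% with cell ATP level not reduced by more than half and red fluorescence within 50% of control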
#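 Test system: HT1080 RFP-PRO-GFP cells; Benchmarks: DMSO and RFP-L50D-GFP cell wells; Timing: cells overnight before dosing, compound overnight, 37 °C, 5% CO2; Compound: one 20 µM compound dose with 1% DMSO; Read-out: GFP/RFP fluorescence ratio.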
# SKN-1 block: C. elegans SKN-1 inhibition; C. elegans VP596 Pgst-4::GFP/RFP ratio, acrylamide-induced, 24 h; inhibition, % at 21.8 µM; 360,000 tested, 0.49% active; AID 624304;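 active means interference check ratio from 0.5 to 1.5 plus GFP to RFP signal ratio inhibition reaching or exceeding a fixed threshold, cut at about 30% in these data, passing the limit was not always enough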
# MPTP block: inhibitors of mitochondrial permeability transition pore; isolated mouse mitochondria, Ca2+ swelling absorbance, 30 min; inhibition, % at 10 µM; 360,000 tested, 1.4% active; AID 602449;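 active means inhibition of 50% or more, scaled per plate between neutral and stimulator controls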;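 further: 0% = DMSO wells given calcium and 100% = 1 mM EGTA wells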
# ATG4B inh: inhibitors of human ATG4B cysteine protease | Q9Y4P1 | ATG4B cleavage of LC3-PLA2, NBD-HPC fluorescence, 1 h | inhibition, % at 8.33 µM | 340,000 tested, 0.51% active; in the data active means inhibition above about 40%
# Target sequence (Q9Y4P1 whole entry, looked up): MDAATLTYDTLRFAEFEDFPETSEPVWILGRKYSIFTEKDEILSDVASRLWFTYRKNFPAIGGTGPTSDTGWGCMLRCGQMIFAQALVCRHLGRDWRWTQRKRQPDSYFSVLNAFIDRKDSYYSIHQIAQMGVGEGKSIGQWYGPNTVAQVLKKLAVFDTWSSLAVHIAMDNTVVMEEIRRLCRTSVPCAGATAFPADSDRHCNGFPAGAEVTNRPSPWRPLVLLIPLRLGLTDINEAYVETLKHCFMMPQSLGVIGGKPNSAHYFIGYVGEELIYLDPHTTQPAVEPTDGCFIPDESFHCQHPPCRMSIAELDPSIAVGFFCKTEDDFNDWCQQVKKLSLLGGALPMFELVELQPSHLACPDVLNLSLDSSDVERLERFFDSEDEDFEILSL
# Rh123 counter: Rhodamine 123 counter-screen of mitochondrial pore hits; isolated mitochondria, membrane potential, Rhodamine 123 fluorescence; inhibition, % at 10 µM; 5,000 tested, 78% active; shares compounds with MPTP block; in the data active means inhibition above about 22%;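 further: 0% = DMSO vehicle and 100% = positive control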
# MPTP abs DR: MPTP inhibition, dose response swelling confirmation; shares compounds with MPTP block; isolated mitochondria swelling, absorbance; IC50, µM; 780 tested, 58% active; in the data active means IC50 below about 20 µM
# MPTP cs DR: MPTP inhibitor counter-screen activity, dose response; AID 651564; IC50, µM; shares compounds with MPTP block; 780 tested, 49% active; isolated mitochondria counterscreen, fluorescence read-out; in the data active means IC50 below about 80 µM
# * hit, by the source's call; i = inactive; . = not tested or not shown; ! = not confirmed by another sample.
SMILES,MT1-MMP act inh,SKN-1 block,MPTP block,ATG4B inh,Rh123 counter,others
CC(C)c1ccc(Nc2nc(Cl)nc(NCCO)n2)cc1,2.3,12.4,0.1,1.0,.,
O=C(NCc1ccc2c(c1)CCO2)Nc1cccc(C(F)(F)F)c1,9.7,-9.3,66.9*,8.0,82.6*,
O=C(c1ccc(COc2ccc(Cl)cc2)cc1)N1CCCCC1,-0.3,12.1,9.4,29.2,.,
O=C(Nc1ccc(Br)cc1)c1cccc(S(=O)(=O)Nc2cnc3ccccc3c2)c1,2.5,3.5,107.7*,4.6,74.5*,
CN(CC(=O)Nc1ccc(Cl)cc1)c1ccc(S(=O)(=O)N2CCCCC2)cc1[N+](=O)[O-],2.0,16.5,82.4*,-15.7,66.6*,
CC1(C)Cc2nc(Cl)c(C(N)=O)cc2CO1,1.0,22.8,2.8,-5.8,.,
O=C1/C(=C\c2ccco2)CCC/C1=C\c1ccco1,-11.8,28.0,2.5,23.8,.,
CSc1ccc(Cl)c(C(=O)Nc2ccc(Cl)cn2)c1,-11.1,5.9,-0.3,-17.8,.,
Cc1cc(Br)cc(/C=N/NC(=O)c2ccc3c(c2)OCO3)c1O,-3.9,2.0,65.2*,1.3,49.1*,
O=C(/C=C/c1ccccc1)NC(NC(=S)Nc1ccc(Cl)cc1)C(Cl)(Cl)Cl (stereo unspecified),1.8,21.0,98.7*,16.4,58.0*,
CCS(=O)(=O)Nc1ccc2[nH]c(=O)[nH]c2c1,2.9,7.0,-0.5,-1.9,.,
CS(=O)(=O)N(Cc1ccc(C(=O)N2CCc3ccccc3C2)cc1)c1ccccc1,-2.7,0.5,-0.5,20.4,.,
CCc1ccccc1N(C)S(=O)(=O)c1ccc2[nH]cc(C(=O)N3CCc4ccccc43)c(=O)c2c1,1.3,-2.9,63.7*,17.5,62.9*,
COc1ccc(CNC2CCCc3ccccc32)cc1OC (stereo unspecified),-5.3,11.6,61.1*,10.6,-0.4,MPTP abs DR=i;MPTP cs DR=69.5*
Cc1ccc2nc(C(Cl)(Cl)Cl)nc(N/N=C/c3ccc([N+](=O)[O-])cc3)c2c1,-47.6,8.6,94.4*,-5.9,9.5,MPTP abs DR=i;MPTP cs DR=11.4*
C[n+]1c2n(c3ccccc31)N=C(c1cc(C(C)(C)C)c(O)c(C(C)(C)C)c1)CS2,-24.1,-0.6,93.6*,10.8,102.7*,
O=S(=O)(c1ccc(NC(=S)NCCC(c2ccccc2)c2ccccc2)cc1)N1CCOCC1,2.5,1.5,97.0*,-19.5,80.1*,
Cc1cc(C)n(CCc2nc(-c3ccco3)cs2)n1,-3.2,5.4,54.8*,-4.6,-5.7,MPTP abs DR=>100;MPTP cs DR=>80
Cc1ccc(OCCn2c(Br)nc3c2c(=O)n(C)c(=O)n3C)cc1,3.7,11.5,82.3*,-1.3,59.6*,
COc1cccc(C2=Nn3c(nnc3-c3ccccc3O)SC2)c1,3.8,-24.4,-0.1,-29.3,.,
Cc1ccc(/C=C2/SC(=S)N(CCC(=O)N3CCN(C)CC3)C2=O)cc1,0.8,9.4,78.6*,-7.0,5.1,MPTP abs DR=>100;MPTP cs DR=>80
CCc1nc(Nc2ccc3c(c2)OCO3)c2oc3ccccc3c2n1,-1.5,14.5,5.2,17.6,.,
O=C1COC(c2ccccc2O)=NN1CCCl,5.1,-1.1,-0.6,.,.,
Cc1ccc(-c2noc(CCC(=O)NCCCN3CCN(c4cccc(Cl)c4)CC3)n2)cc1,6.0,-0.5,94.1*,-1.1,14.4,
O=C(NC(NNc1ccc([N+](=O)[O-])cc1)(C(F)(F)F)C(F)(F)F)c1ccc(Cl)cc1,-2.0,-13.2,98.0*,-13.9,78.3*,
SMILES,MT1-MMP act inh,SKN-1 block,MPTP block,ATG4B inh,Rh123 counter,others
CSc1nc(C)c(C(=O)C[n+]2ccccc2)cc1C#N,-1.0,-1.0,0.1,-5.5,.,
c1ccc(CNCCCNCCCCNCCCNCc2ccccc2)cc1,-5.2,27.2,83.7*,1.8,-1.6,MPTP abs DR=1.42*;MPTP cs DR=>80
C=CC(=O)Nc1cccc(N(C)c2ccnc(Nc3ccc(N4CCN(C)CC4)cc3)n2)c1,-2.2,-15.5,101.5*,1.1,92.8*,
Cc1ccccc1OCCCc1c(C)n[nH]c1C,-1.8,7.4,-0.2,-5.1,.,
CCc1nc(N2CCCCC2C(=O)O)c2oc3ccccc3c2n1 (stereo unspecified),-3.1,18.9,1.0,-8.5,.,
O=C(Nc1ccc2ccccc2c1)C(c1ccccc1)n1c(=O)c(-c2cc3ccccc3[nH]2)nc2ccccc21 (stereo unspecified),-5.0,4.7,7.1,.,.,
CC(C)(C)NS(=O)(=O)c1ccc(NC(=O)C(Sc2ccccc2)c2ccccc2)cc1 (stereo unspecified),-25.6,0.8,64.6*,-20.7,72.8*,
COCCN1CCCC(CNCc2cn(C)nc2-c2ccc(Oc3ccccc3)cc2)C1 (stereo unspecified),7.9,-0.2,90.7*,-8.0,-9.6,MPTP abs DR=4.75*;MPTP cs DR=>80
Cc1ccc2nc(C(Cl)(Cl)Cl)nc(N/N=C/c3ccncc3)c2c1,-2.6,7.2,-1.2,-6.6,.,
S=C(NCc1ccco1)Nc1ccc(Cl)c(Cl)c1,-10.9,7.6,93.9*,27.3,89.6*,
CC(C)C[C@H]1CN([C@@H](Cc2ccccc2)CN2CCC[C@H]2CN2C(=O)C(=O)NC[C@@H]2Cc2ccc(O)cc2)C(=O)C(=O)N1CCc1ccccc1,-2.7,-0.6,-2.7,.,.,
COc1ccc(NC(=O)Nc2cccc([N+](=O)[O-])c2)cc1Cl,2.7,-0.4,94.2*,24.0,80.2*,
COc1ccc(Cl)cc1NC(=S)NCCC(c1ccccc1)c1ccccc1,-2.2,11.2,66.9*,5.8,91.3*,
Cc1cc(OCc2nc3ccccc3s2)ccc1N,-2.2,11.9,-0.1,4.5,.,
C/C(=N\NC(=O)C(=O)Nc1ccc(C)c(Cl)c1)c1ccncc1,0.0,-8.0,55.4*,-7.6,8.3,MPTP abs DR=1.53*;MPTP cs DR=<2.5*
C=CCN1C(=O)/C(=C/c2ccc(OC(C)=O)c(OCC)c2[N+](=O)[O-])SC1=S,-1.9,11.1,101.9*,11.7,65.2*,
OCCCNc1ncnc2c1ncn2[C@H]1CN(C2CCCC2)C[C@@H](CO)O1,5.5,7.2,-1.2,.,.,
CC1CCCCC1NC(=O)CSc1nnc(-c2ccco2)n1N (stereo unspecified),2.2,-8.9,-0.2,.,.,
COc1ccccc1CNc1nc(NCc2ccc(C)cc2C)c2sccc2n1,-2.7,3.6,66.8*,.,101.5*,
CC(=Cc1ccccc1)C=C1SC(=S)N(CCCC(=O)Nc2ccc(C(=O)O)cc2)C1=O,4.9,-0.4,-0.9,.,.,
CCCCCCNCC(=O)N1CCC(Cc2ccccc2)CC1,1.9,-12.7,85.7*,-2.5,-3.5,MPTP abs DR=11.3*;MPTP cs DR=44.5*
Cc1c(CCOC(=O)C2C3CC4CC(C3)CC2C4)sc[n+]1CC(=O)c1ccc(Br)cc1 (stereo unspecified),-9.7,7.1,99.7*!,12.6,-3.4,MPTP abs DR=3.73*;MPTP cs DR=21*
COc1ccc(N(C)S(=O)(=O)c2ccc(Cl)c(C(=O)NNC(=O)c3ccccc3O)c2)cc1,7.0,6.3,2.3,5.0,.,
COc1ccc(-c2noc(CNS(=O)(=O)c3ccc(NC(C)=O)cc3)n2)cc1,7.1,3.2,-1.2,8.4,.,
Cc1ccc(NC(=O)Nc2cnccn2)cc1Cl,-1.1,-1.9,62.8*,3.2,64.5*,
O=C(c1ccc(S(=O)(=O)c2ccc(F)cc2)c([N+](=O)[O-])c1)N1CCCCCC1,-9.0,2.8,78.3*,-6.5,67.8*,
O=[N+]([O-])c1ccc(O)c(/C=N\N=C2c3ccccc3-c3ccccc32)c1,-10.3,13.1,104.5*,-19.7,92.9*,
